Our source for the IC50 values is ChEMBL document CHEMBL1128486, “Farnesyl diphosphate-based inhibitors of Ras farnesyl protein transferase” (J Med Chem, 1995).

A value given as a limit tells only on which side of the number the result lay.

In the first assay the target is Mevalonate kinase (Rattus norvegicus, UniProt P17256). Description: Inhibition of mevalonate kinase. As to conditions: read-out: I50. An outline of the steps: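 Mevalonate kinase was purified to homogeneity from rat liver and used for inhibition measurement.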
Sequence of Mevalonate kinase (P17256 whole entry): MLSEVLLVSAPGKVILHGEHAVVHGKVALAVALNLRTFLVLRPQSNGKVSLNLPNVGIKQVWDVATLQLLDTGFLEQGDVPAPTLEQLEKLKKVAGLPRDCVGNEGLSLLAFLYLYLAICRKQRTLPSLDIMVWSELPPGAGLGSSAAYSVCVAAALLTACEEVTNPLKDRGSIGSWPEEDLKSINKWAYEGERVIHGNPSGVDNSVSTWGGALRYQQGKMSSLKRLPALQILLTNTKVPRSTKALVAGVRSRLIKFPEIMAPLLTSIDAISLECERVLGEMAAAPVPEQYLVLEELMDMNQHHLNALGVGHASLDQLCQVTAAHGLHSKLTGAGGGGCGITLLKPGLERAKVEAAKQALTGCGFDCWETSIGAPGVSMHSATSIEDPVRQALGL
As to `CC(C)=CCC/C(C)=C/CC/C(C)=C/CNC(=O)C(CP(=O)(O)O)C(=O)O` (centres undefined), the IC50 is above 200 µM.

The next assay has as its target T1, Squalene synthase (Rattus norvegicus, UniProt Q02769).
T1 sequence (Q02769 whole entry): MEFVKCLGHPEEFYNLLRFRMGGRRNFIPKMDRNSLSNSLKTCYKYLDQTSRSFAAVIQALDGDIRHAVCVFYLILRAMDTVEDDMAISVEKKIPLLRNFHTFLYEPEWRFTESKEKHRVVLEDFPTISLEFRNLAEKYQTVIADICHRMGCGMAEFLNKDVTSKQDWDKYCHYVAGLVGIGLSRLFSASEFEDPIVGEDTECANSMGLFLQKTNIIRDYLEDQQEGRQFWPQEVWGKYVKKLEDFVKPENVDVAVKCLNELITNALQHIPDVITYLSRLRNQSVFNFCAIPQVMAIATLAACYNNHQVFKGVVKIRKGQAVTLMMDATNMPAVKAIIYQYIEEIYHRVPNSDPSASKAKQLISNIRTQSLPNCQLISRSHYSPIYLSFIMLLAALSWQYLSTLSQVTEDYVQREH
Description: Inhibition of squalene synthase. The following applies: read-out: I50. Put shortly: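 Squalene synthetase was prepared from rat liver microsomes and used for I50 determination.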
Regarding `CC(C)=CCC/C(C)=C/CC/C(C)=C/CNC(=O)C(CP(=O)(O)O)C(=O)O` (centres undefined), the IC50 is 516 µM.

Another assay has as its target Protein farnesyltransferase (Sus scrofa). Description: Inhibition of pig brain farnesyl transferase. The following applies: read-out: I50.
Take `CCCCCCCCCCCCNC(=O)C(CP(=O)(O)O)C(=O)O` (centres undefined): the IC50 was 9 µM.

For `CC(C)=CCC/C(C)=C/CC/C(C)=C/C(=O)N[C@@H](CP(=O)(O)O)C(=O)O`, the IC50 came to 0.25 µM. Still for that read-out and setting: for `CC(C)=CCC/C(C)=C/CCC(C)(C)CCNC(=O)C(CP(=O)(O)O)C(=O)O` (centres undefined) the value was 55 µM. On the same count and under the same terms, for `CC(C)=CCC/C(C)=C/CC/C(C)=C/C(=O)N[C@@H](CCC(=O)O)C(=O)O` the value was 11.5 µM; for `CC(C)=CCC/C(C)=C/CC/C(C)=C/C(=O)N[C@H](CP(=O)(O)O)C(=O)O`, 0.5 µM; for `CC(C)=CCC/C(C)=C/CC/C(C)=C/CC(=O)N[C@@H](CP(=O)(O)O)C(=O)O`, 1.7 µM.

`CC(C)=CCC/C(C)=C/CC/C(C)=C/CC(=O)N[C@H](CP(=O)(O)O)C(=O)O`: the IC50 came out at 0.05 µM.

Turning to `CC(C)=CCC/C(C)=C/CC/C(C)=C/CN(C)C(=O)C(CP(=O)(O)O)C(=O)O` (centres undefined), the IC50 turned out to be 0.53 µM. The same measure, in the same setting: for `CC(C)=CCC/C(C)=C/CC/C(C)=C/CCNC(=O)C(CP(=O)(O)O)C(=O)O` (centres undefined) the value was 17.8 µM; for `CC(C)=CCC/C(C)=C/CC/C(C)=C/CNC(=O)CCC(=O)O`, 220 µM. Same read-out and setting: for `CC(C)=CCC/C(C)=C/CC/C(C)=C/C(=O)N[C@H](CC(=O)O)C(=O)O` the value was 25 µM. With `CC(C)=CCC/C(C)=C/CC/C(C)=C/C(=O)N[C@H](CCC(=O)O)C(=O)O`, the IC50 was determined as 30 µM. The same measure, in the same setting: for `CC(C)=CCC/C(C)=C/CC/C(C)=C/C(=O)N[C@@H](CC(=O)O)C(=O)O` the value was 12.6 µM.

The next assay shares this target. Description: Inhibition of pig brain farnesyl transferase. As to conditions: read-out: I50. The source holds these as a separate data set.
For `CC(C)=CCC/C(C)=C/CC/C(C)=C/CNC(=O)CCP(=O)(O)O`, the IC50 amounted to 4.6 µM.

With `CC(C)=CCC/C(C)=C/CC/C(C)=C/CNC(=O)CP(=O)(O)O`, the IC50 came to 41.5 µM. For the compound `CC(C)=CCC/C(C)=C/CC/C(C)=C/CNC(=O)CC(=O)O`, the IC50 was 115 µM.

The target is the same in a further assay. Description: Inhibition of pig brain farnesyl transferase. The following applies: read-out: I50. This is another data set of the same source.
With `CC(C)=CCC/C(C)=C/CC/C(C)=C/CNC(=O)C(CP(=O)(O)O)C(=O)O` (centres undefined), the IC50 was found to be 0.075 µM.
